The term IC50 denotes the concentration that inhibits the measured activity by half. The term CC50 denotes the concentration at which the toxic effect on the cells reaches its halfway point. A high value points to better tolerance by the cells.

Some results are limits rather than exact numbers.

The subject of the first test is Human immunodeficiency virus 1. The experiment in a line: Concentration required to inhibit the viral (HIV-1 IIIB strain) cytopathic effect by 50% in MT-4 cells. It is filed as functional, organism-based. To be noted: Human immunodeficiency virus 1, MT4. Put shortly:
(§1)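 Virus-infected MT-4 cells cultured with serial compound dilutions; viability measured 5 days after infection by MTT tetrazolium colorimetric read-out. The value is the concentration protecting 50% of cells from viral cytopathic effect. Averages ± SD from at least two independent experiments. HIV-2 and SIV stocks came from infected MT-4 culture supernatants.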
A general note: Damage to the host cells serves as the signal in cytopathic effect assays.
For `CC1N=C(S)N(Nc2ccccc2)C1c1ccccc1` (configuration not stated), the half-inhibitory concentration (IC50) is greater than 191 µM.

In turn, `Cc1nc(S)n(Nc2ccc(F)cc2)c1-c1ccccc1` registered an IC50 greater than 220 µM.

`Cc1nc(SCc2ccccc2)n(Nc2cccc(Cl)c2)c1-c1ccccc1` gave a concentration for half-maximal inhibition (IC50) greater than 39.7 µM.

For the compound `Cc1cccc(NN2C(S)=NC(C)C2C)c1` (configuration not stated), the IC50 was greater than 360 µM.

Compound `Cc1cccc(Nn2cnc(C)c2C)c1` showed an IC50 greater than 312 µM.

For the compound `Cc1cccc(Nn2cnc(C)c2-c2cccc(C(N)=O)c2)c1`, the IC50 is greater than 162 µM.

Turning to `Cc1nc(S)n(Nc2ccc(Cl)cc2)c1-c1ccccc1`, the IC50 is greater than 134 µM.

`CC1N=C(S)N(Nc2ccccc2)C1C` (configuration not stated) came in with a 50% inhibitory concentration (IC50) greater than 181 µM.

`CC1N=C(S)N(Nc2cccc(Cl)c2)C1C(=O)O` (configuration not stated): the IC50 is greater than 266 µM.

Compound `SC1=NC2CCCCC2N1Nc1cccc(Cl)c1` (configuration not stated) yielded an IC50 greater than 126 µM.

Take `CSc1nc(C)c(-c2ccccc2)n1Nc1cccc(Cl)c1`: the half-inhibitory concentration (IC50) was greater than 42.1 µM.

As for `CC1N=C(S)N(Nc2cccc(Cl)c2)C1C` (configuration not stated), the 50% inhibitory concentration (IC50) is greater than 259 µM.

`CC1N=C(S)N(Nc2cccc(Cl)c2)C1c1cccc(C(N)=O)c1` (configuration not stated) came in with a concentration for half-maximal inhibition (IC50) greater than 42.2 µM.

`Cc1cccc(Nn2cnc(C)c2-c2cccc(C#N)c2)c1` registered a concentration for half-maximal inhibition (IC50) greater than 44.7 µM.

As to `COC(=O)C1N=C(S)N(Nc2cccc(Cl)c2)C1C` (configuration not stated), the IC50 is greater than 48.8 µM.

Regarding `Cc1cccc(NN2C(S)=NC(C)C2c2cccc(C(=O)O)c2)c1` (configuration not stated), the concentration for half-maximal inhibition (IC50) is greater than 187 µM.

For a further test, the system named is Simian immunodeficiency virus. The test is described as follows: Concentration required to inhibit the viral (SIV mac251) cytopathic effect by 50% in MT-4 cells. It is filed as functional, organism-based, MT4. As to conditions: Simian immunodeficiency virus, mac251, MT4. Put shortly:
as §1
In the case of `CC1N=C(S)N(Nc2ccccc2)C1c1ccccc1` (configuration not stated), the IC50 is greater than 191 µM.

`Cc1nc(S)n(Nc2ccc(F)cc2)c1-c1ccccc1` displayed an IC50 greater than 220 µM.

Regarding `Cc1nc(SCc2ccccc2)n(Nc2cccc(Cl)c2)c1-c1ccccc1`, the concentration for half-maximal inhibition (IC50) is greater than 39.7 µM.

`Cc1cccc(NN2C(S)=NC(C)C2C)c1` (configuration not stated): the IC50 is greater than 360 µM.

On to `Cc1cc(C)cc(Nn2cnc(C)c2-c2ccccc2)c1`, for which the concentration for half-maximal inhibition (IC50) is greater than 20.4 µM.

In the case of `Cc1cccc(Nn2cnc(C)c2C)c1`, the IC50 is greater than 312 µM.

The compound `Cc1cccc(Nn2cnc(C)c2-c2cccc(C(N)=O)c2)c1` returned an IC50 greater than 162 µM.

Regarding `Cc1nc(S)n(Nc2ccc(Cl)cc2)c1-c1ccccc1`, the half-maximal inhibitory concentration (IC50) was greater than 134 µM.

With `Cc1ncn(Nc2ccccc2)c1-c1ccccc1`, the IC50 is greater than 52.2 µM.

`CC1N=C(S)N(Nc2ccccc2)C1C` (configuration not stated) gave an IC50 greater than 181 µM.

Regarding `CC1N=C(S)N(Nc2cccc(Cl)c2)C1C(=O)O` (configuration not stated), the IC50 was greater than 266 µM.

`SC1=NC2CCCCC2N1Nc1cccc(Cl)c1` (configuration not stated) had a half-maximal inhibitory concentration (IC50) greater than 126 µM.

`CSc1nc(C)c(-c2ccccc2)n1Nc1cccc(Cl)c1` had an IC50 greater than 42.1 µM.

The compound `CC1N=C(S)N(Nc2cccc(Cl)c2)C1C` (configuration not stated) returned a concentration for half-maximal inhibition (IC50) greater than 259 µM.

Compound `CC1N=C(S)N(Nc2cccc(Cl)c2)C1c1cccc(C(N)=O)c1` (configuration not stated) showed an IC50 greater than 42.2 µM.

For `Cc1cccc(Nn2cnc(C)c2-c2cccc(C#N)c2)c1`, the IC50 was greater than 44.7 µM.

`COC(=O)C1N=C(S)N(Nc2cccc(Cl)c2)C1C` (configuration not stated) came in with an IC50 greater than 48.8 µM.

Consider `Cc1cccc(NN2C(S)=NC(C)C2c2cccc(C(=O)O)c2)c1` (configuration not stated), for which the IC50 is greater than 187 µM.

Still in this test, the particulars now being: mt4.
Compound `Cc1ncn(Nc2cccc(Cl)c2)c1C` returned an IC50 greater than 214 µM.

Take `Clc1cccc(Nn2cnc3c2CCCC3)c1`: the half-maximal inhibitory concentration (IC50) was greater than 67.3 µM.

The subject of the next test is Human immunodeficiency virus 2. The experiment in a line: Concentration required to inhibit the viral (HIV-2 ROD) cytopathic effect by 50% in MT-4 cells. To be noted: Human immunodeficiency virus 2, MT4. Format: functional, organism-based, MT4. Put shortly: as §1
`CC1N=C(S)N(Nc2ccccc2)C1c1ccccc1` (configuration not stated) displayed an IC50 greater than 191 µM.

Compound `Cc1nc(S)n(Nc2ccc(F)cc2)c1-c1ccccc1` displayed an IC50 greater than 220 µM.

As for `Cc1nc(SCc2ccccc2)n(Nc2cccc(Cl)c2)c1-c1ccccc1`, the IC50 was greater than 39.7 µM.

In the case of `Cc1cccc(NN2C(S)=NC(C)C2C)c1` (configuration not stated), the IC50 was greater than 360 µM.

For `Cc1cc(C)cc(Nn2cnc(C)c2-c2ccccc2)c1`, the half-inhibitory concentration (IC50) was greater than 20.4 µM.

On to `Cc1cccc(Nn2cnc(C)c2C)c1`, for which the IC50 is greater than 312 µM.

Take `Cc1cccc(Nn2cnc(C)c2-c2cccc(C(N)=O)c2)c1`: the IC50 is greater than 162 µM.

`Cc1nc(S)n(Nc2ccc(Cl)cc2)c1-c1ccccc1` returned a half-maximal inhibitory concentration (IC50) greater than 134 µM.

For the compound `Cc1ncn(Nc2ccccc2)c1-c1ccccc1`, the IC50 was greater than 52.2 µM.

For the compound `CC1N=C(S)N(Nc2ccccc2)C1C` (configuration not stated), the IC50 was greater than 181 µM.

`CC1N=C(S)N(Nc2cccc(Cl)c2)C1C(=O)O` (configuration not stated) returned a 50% inhibitory concentration (IC50) greater than 266 µM.

Consider `SC1=NC2CCCCC2N1Nc1cccc(Cl)c1` (configuration not stated), for which the half-inhibitory concentration (IC50) is greater than 126 µM.

The compound `CSc1nc(C)c(-c2ccccc2)n1Nc1cccc(Cl)c1` came in with a concentration for half-maximal inhibition (IC50) greater than 42.1 µM.

Compound `CC1N=C(S)N(Nc2cccc(Cl)c2)C1C` (configuration not stated) came in with an IC50 greater than 259 µM.

Regarding `CC1N=C(S)N(Nc2cccc(Cl)c2)C1c1cccc(C(N)=O)c1` (configuration not stated), the IC50 is greater than 42.2 µM.

In the case of `Cc1cccc(Nn2cnc(C)c2-c2cccc(C#N)c2)c1`, the IC50 was greater than 44.7 µM.

Take `COC(=O)C1N=C(S)N(Nc2cccc(Cl)c2)C1C` (configuration not stated): the half-inhibitory concentration (IC50) is greater than 48.8 µM.

`Cc1cccc(NN2C(S)=NC(C)C2c2cccc(C(=O)O)c2)c1` (configuration not stated) yielded an IC50 greater than 187 µM.

Still in this test, the particulars now being: mt4.
`Cc1ncn(Nc2cccc(Cl)c2)c1C` registered an IC50 greater than 214 µM.

As for `Clc1cccc(Nn2cnc3c2CCCC3)c1`, the 50% inhibitory concentration (IC50) is greater than 67.3 µM.

The subject of a further test is MT4. The test is described as follows: Concentration that reduced the MT-4 cell viability by 50%. It is filed as functional, Homo sapiens.
Conditions: not given
In a few lines: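 Mock-infected MT-4 cells, run in parallel with the antiviral assay, were exposed to compound. Viability on day 5 was read by MTT colorimetry. The value is the concentration lowering viability by 50%. Averages ± SD from at least two independent experiments.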
Regarding `Cc1ncn(Nc2cccc(Cl)c2)c1C`, the midpoint of cytotoxicity, the CC50, lay at 214 µM.

Turning to `Clc1cccc(Nn2cnc3c2CCCC3)c1`, it took 67.3 µM to reach half-maximal cytotoxicity (CC50). This CC50 lies about 3.2-fold lower than the previous one.

Still in this test, the particulars now being: Homo sapiens, MT4.
Regarding `CC1N=C(S)N(Nc2ccccc2)C1c1ccccc1` (configuration not stated), the CC50 turned out to be 191 µM.

`Cc1nc(S)n(Nc2ccc(F)cc2)c1-c1ccccc1` displayed a CC50 of 220 µM. The CC50 values of the last two compounds are within 1.5-fold of each other.

In the case of `Cc1nc(SCc2ccccc2)n(Nc2cccc(Cl)c2)c1-c1ccccc1`, the CC50 was found to be 39.7 µM.

The compound `Cc1cccc(NN2C(S)=NC(C)C2C)c1` (configuration not stated) showed a CC50 of 360 µM.

On to `Cc1cc(C)cc(Nn2cnc(C)c2-c2ccccc2)c1`, for which the CC50 amounted to 20.4 µM.

Compound `Cc1cccc(Nn2cnc(C)c2C)c1` gave a CC50 of 312 µM.

Turning to `Cc1cccc(Nn2cnc(C)c2-c2cccc(C(N)=O)c2)c1`, the CC50 was 162 µM.

Compound `Cc1nc(S)n(Nc2ccc(Cl)cc2)c1-c1ccccc1` showed a cytotoxic concentration (CC50) of 134 µM. The CC50 values of the last two compounds are within 1.5-fold of each other.

On to `Cc1ncn(Nc2ccccc2)c1-c1ccccc1`, for which the CC50 amounted to 52.2 µM.

`CC1N=C(S)N(Nc2ccccc2)C1C` (configuration not stated): the CC50 came to 181 µM.

Turning to `CC1N=C(S)N(Nc2cccc(Cl)c2)C1C(=O)O` (configuration not stated), the 50% cytotoxic concentration (CC50) was found to be 266 µM.

In turn, `SC1=NC2CCCCC2N1Nc1cccc(Cl)c1` (configuration not stated) yielded a 50% cytotoxic concentration (CC50) of 126 µM.

`CSc1nc(C)c(-c2ccccc2)n1Nc1cccc(Cl)c1` gave a CC50 of 42.1 µM.

Compound `CC1N=C(S)N(Nc2cccc(Cl)c2)C1C` (configuration not stated) showed a CC50 of 259 µM. This CC50 is about 6.2-fold higher than that of the compound before.

Compound `CC1N=C(S)N(Nc2cccc(Cl)c2)C1c1cccc(C(N)=O)c1` (configuration not stated) had a cytotoxic concentration (CC50) of 42.2 µM.

Compound `Cc1cccc(Nn2cnc(C)c2-c2cccc(C#N)c2)c1` had a CC50 of 44.7 µM. The CC50 values of the last two compounds are within 1.5-fold of each other.

In turn, `COC(=O)C1N=C(S)N(Nc2cccc(Cl)c2)C1C` (configuration not stated) came in with a cytotoxic concentration (CC50) of 48.8 µM.

`Cc1cccc(NN2C(S)=NC(C)C2c2cccc(C(=O)O)c2)c1` (configuration not stated) came in with a CC50 of 187 µM.

Another test has as its system Human immunodeficiency virus 1. The experiment in a line: Concentration required to inhibit the viral (HIV-1 NL4.3 strain) cytopathic effect by 50% in MT-4 cells. Format: functional, organism-based. As to conditions: Human immunodeficiency virus 1, MT4. In a few lines:
as §1
Turning to `CC1N=C(S)N(Nc2ccccc2)C1c1ccccc1` (configuration not stated), the IC50 is greater than 191 µM.

The compound `Cc1nc(S)n(Nc2ccc(F)cc2)c1-c1ccccc1` came in with a 50% inhibitory concentration (IC50) greater than 220 µM.

Regarding `Cc1nc(SCc2ccccc2)n(Nc2cccc(Cl)c2)c1-c1ccccc1`, the IC50 is greater than 39.7 µM.

`Cc1cccc(NN2C(S)=NC(C)C2C)c1` (configuration not stated) gave an IC50 greater than 360 µM.

`Cc1cccc(Nn2cnc(C)c2C)c1`: the IC50 is greater than 312 µM.

Turning to `Cc1cccc(Nn2cnc(C)c2-c2cccc(C(N)=O)c2)c1`, the 50% inhibitory concentration (IC50) is greater than 162 µM.

Take `Cc1nc(S)n(Nc2ccc(Cl)cc2)c1-c1ccccc1`: the half-maximal inhibitory concentration (IC50) is greater than 134 µM.

Turning to `CC1N=C(S)N(Nc2ccccc2)C1C` (configuration not stated), the half-maximal inhibitory concentration (IC50) is greater than 181 µM.

Take `CC1N=C(S)N(Nc2cccc(Cl)c2)C1C(=O)O` (configuration not stated): the IC50 is greater than 266 µM.

Consider `SC1=NC2CCCCC2N1Nc1cccc(Cl)c1` (configuration not stated), for which the IC50 is greater than 126 µM.

Regarding `CSc1nc(C)c(-c2ccccc2)n1Nc1cccc(Cl)c1`, the half-maximal inhibitory concentration (IC50) was greater than 42.1 µM.

The compound `CC1N=C(S)N(Nc2cccc(Cl)c2)C1C` (configuration not stated) gave an IC50 greater than 259 µM.

With `CC1N=C(S)N(Nc2cccc(Cl)c2)C1c1cccc(C(N)=O)c1` (configuration not stated), the half-maximal inhibitory concentration (IC50) is greater than 42.2 µM.

`Cc1cccc(Nn2cnc(C)c2-c2cccc(C#N)c2)c1` yielded an IC50 greater than 44.7 µM.

Take `COC(=O)C1N=C(S)N(Nc2cccc(Cl)c2)C1C` (configuration not stated): the half-inhibitory concentration (IC50) is greater than 48.8 µM.

For `Cc1cccc(NN2C(S)=NC(C)C2c2cccc(C(=O)O)c2)c1` (configuration not stated), the IC50 was greater than 187 µM.
